The subject of data set [1] is nitric oxide (NO) production in RAW 264.7 stimulated by LPS. The experiment in a line: Nitric oxide inhibition in RAW 264.7 induced by LPS. Type of data set: cell-based. The following applies: Mus musculus, RAW264.7, 24 h, read-out: no. inhibition %. An outline of the steps: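 Mouse RAW 264.7 cells at 1 × 10^6 cells/mL were treated with test compound at 10 μM or L-NAME at 250 μM. After 1 h, 1 μg/mL LPS was added for 24 h. Supernatant nitrite was measured with Griess reagent at 540 nm against a standard curve run alongside the samples.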

A short description of data set [2]: MTT cytotoxicity assay on RAW 264.7. Type of data set: cell-based. The following applies: mouse, RAW 264.7 cells. In short, it runs like this:
(§1)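 Cells were maintained in DMEM with 10% FBS and 1% pen-strep at 37 °C, 5% CO2, to 80% confluence. They were seeded in 96-well plates and exposed to test compound at 25 μM for 24 h. Viability was determined by MTT and given as % viability, mean ± SD of two independent experiments.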

Data set [3] in a line: MTT cytotoxicity assay on HepG2. Type of data set: cell-based. To be noted: human, HepG2 cells. An outline of the steps:
as §1
A general note: Formazan colour is commonly taken as a measure of viable cells.

In a further data set the test system is pin-1. The following applies: read-out: IC50 (pin-1); cited from earlier work.
The subject of a further data set is HepG2. The following applies: dose of 100 μM; cited from earlier work.

For orientation: inhibition means the drop in the measured response relative to a control, in per cent. Consider `COC(=O)[C@@H](N)CCCNC(N)=N[N+](=O)[O-]` [L-NAME, L-NG-nitro arginine methyl ester], for which, in data set [1], the inhibition at 250 µM stood at 84.76 ± 0.4%.

By viability is commonly meant the share of living cells, or the viability signal relative to a control. Low values mean a greater loss of cells, high ones better survival. Usually IC50 stands for the midpoint of a concentration-inhibition curve. Regarding `CC(=O)O[C@@H]1CC[C@@]2(C)[C@@H](CC[C@]3(C)[C@@H]2C(=O)C=C2[C@@H]4[C@@H](C)[C@H](C)CC[C@]4(C)CC[C@]23C)[C@@]1(C)C(=O)O` [compound 1, 3-acetyl-11-keto-β-boswellic acid], the figures for the viability at 24 h, 25 µM in data set [2] and in data set [3] were 92 ± 1.2% and 86 ± 2.6%, respectively. Further, the inhibition at 10 µM in data set [1] stood at 74 ± 0.1%. Also, the IC50 with pin-1 is 50 µM.

With `Cc1ccc(C(C)C)c(O)c1` [thymol], the “effect on APAP hepatotoxicity in HepG2” value in the data set on HepG2 is recorded as “ameliorated APAP hepatotoxicity”.

The values are drawn from PMC10601058 (ACS Omega, 2023).
